Results reported in ChEMBL document CHEMBL5614410, “Design, Synthesis, and Evaluation of p53Y220C Acetylation Targeting Chimeras (AceTACs)” (J Med Chem, 2024).
The source made the active and inactive calls. No cut-off for these calls is given here.

How the values were obtained:
[1] = system: CREB-binding protein/Histone acetyltransferase p300/Cellular tumor antigen p53 (Homo sapiens), P04637+Q09472+Q92793 [Y220C]; assay: AceTAC activity at FLAG-tagged p53Y220C mutant (unknown origin) expressed in human NCI-H1299 cells expressing p300/CBP and transfected with control siRNA assessed as increase in p53 acetylation at lysine 382 residue at 1 to 10 uM incubated for 24 hrs by western blot analysis; assay type: cell-based; details: dose 1-10 µM
Summary of the method: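 NCI-H1299 cells stably expressing p53Y220C were given control or p300 siRNA, then treated at 0, 1 or 10 μM for 24 h. Lysates were Western blotted for p53 and p53K382ac. The acetylation level was normalised to vinculin and quantified from two independent experiments.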

[2] = system: CREB-binding protein/Histone acetyltransferase p300/Cellular tumor antigen p53 (Homo sapiens), P04637+Q09472+Q92793 [Y220C]; assay: AceTAC activity at FLAG-tagged p53Y220C mutant (unknown origin) expressed in human NCI-H1299 cells expressing p300/CBP assessed as downregulation of SLC7A11 mRNA expression at 3 uM incubated for 24 hrs by RT-PCR analysis; assay type: cell-based
Summary of the method: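 NCI-H1299 p53Y220C cells were treated with DMSO or compound at 3 μM for 24 h. mRNA of p53-target genes was measured by RT-qPCR, normalised to GAPDH and expressed relative to DMSO control. Values are mean ± SD of three independent experiments.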

[3] = system: PNT2; assay: Cytotoxicity against human PNT2 cells assessed as inhibition of cell growth incubated for 72 hrs by WST-8 assay; assay type: toxicity, cell-based; details: pnt2, 72 h
Summary of the method: (§1)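 U2OS (WT p53) or normal prostate PNT2 cells were treated for 72 h at the indicated concentrations. Viability is mean ± SD of technical triplicates from two biological experiments.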

[4] = system: NCI-H1299; assay: Antiproliferative activity against human NCI-H1299 cells expressing p53Y220C mutant and transfected with p300 siRNA assessed as reduction in cell viability at 0.47 to 15 uM incubated for 3 days by WST-8 assay; assay type: functional, cell-based; details: dose 0.47-15 µM, time 3.0 day
Summary of the method: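 NCI-H1299 p53Y220C cells were first transfected with p300 siRNA for 72 h, then exposed to compound across the concentration series for 72 h. Viability is mean ± SD from three independent experiments.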

[5] = system: CREB-binding protein/Histone acetyltransferase p300/Cellular tumor antigen p53 (Homo sapiens), P04637+Q09472+Q92793 [Y220C]; assay: AceTAC activity at FLAG-tagged p53Y220C mutant (unknown origin) expressed in human NCI-H1299 cells expressing p300/CBP assessed as increase in p53 acetylation at lysine 382 residue at 10 uM pretreated for 2 hrs with p53Y220C mutant binder, PK9328 followed by incubation with compound for 18 hrs by western blot analysis; assay type: cell-based
[6] = system: NCI-H1299; assay: Antiproliferative activity against human NCI-H1299 cells expressing p53Y220C mutant assessed as reduction in cell viability incubated for 3 days by WST-8 assay; assay type: functional
Summary of the method: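 NCI-H1299 p53Y220C cells were exposed to compound over a concentration range for 72 h, in some runs after 72 h of control or p300 siRNA, before the viability read-out. Values are mean ± SD of three independent experiments.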

[7] = system: CREB-binding protein/Histone acetyltransferase p300/Cellular tumor antigen p53 (Homo sapiens), P04637+Q09472+Q92793 [Y220C]; assay: AceTAC activity at p53Y220C mutant in human NUGC-3 cells expressing p300/CBP assessed as increase in p53 acetylation at lysine 382 residue incubated for 24 hrs by western blot analysis; assay type: cell-based; details: dose 1-10 µM
Summary of the method: (§2)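 BxPC3 or NUGC-3 cells, which express p53Y220C endogenously, were treated with DMSO or compound at 1, 3 or 10 μM for 24 h. Lysates were Western blotted for p53 and p53K382ac, with vinculin as loading control. Representative of two independent experiments.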

[8] = system: CREB-binding protein/Histone acetyltransferase p300/Cellular tumor antigen p53 (Homo sapiens), P04637+Q09472+Q92793 [Y220C]; assay: AceTAC activity at p53Y220C mutant in human BXPC-3 cells expressing p300/CBP assessed as increase in p53 acetylation at lysine 382 residue incubated for 24 hrs by western blot analysis; assay type: cell-based; details: dose 1-10 µM; summary of the method: as §2
[9] = system: U2OS; assay: Cytotoxicity against human U2OS cells harboring wild type p53 assessed as inhibition of cell growth incubated for 72 hrs by WST-8 assay; assay type: toxicity, cell-based; summary of the method: as §1
[10] = Plasma concentration in Swiss albino mouse at 50 mg/kg, ip measured after 8 hrs by LC-MS/MS analysis; assay type: ADME, organism-based
Summary of the method: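 Swiss albino mice received a single 50 mg/kg intraperitoneal injection. Plasma levels were followed over 8 h. Each point is the mean ± SEM of three mice.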

[11] = system: CREB-binding protein/Histone acetyltransferase p300/Cellular tumor antigen p53 (Homo sapiens), P04637+Q09472+Q92793 [Y220C]; assay: Induction of interaction between FLAG-tagged p53Y220C mutant (unknown origin) and p300/CBP expressed in human NCI-H1299 cells at 10 uM pretreated for 2 hrs with p300/CBP bromodomain binder, 4-(2-(5-(3,5-dimethylisoxazol-4-yl)-2-(3-fluoro-4-methoxyphenethyl)-1H-benzo[d]imidazol-1-yl)ethyl)morpholine followed by incubation with compound for 18 hrs by co-immunoprecipitation analysis; assay type: cell-based
Summary of the method: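 NCI-H1299 (p53Y220C) cells were pretreated for 2 h with a 10 μM p53Y220C binder or a 10 μM p300 binder, then given compound at 3 μM for 18 h. p53-FLAG pull-down was followed by Western blot analysis.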

With `CCn1c2ccc(CNCCOCCOCCOCCC(=O)NCCOc3ccc(CCc4nc5cc(-c6c(C)noc6C)ccc5n4CCN4CCOCC4)cc3F)cc2c2ccc(-c3cc(C)cs3)cc21` the Activity [1] was “Active”, the Activity [2] was “Active” and the GI50 [3] was greater than 10 µM. The Activity [4] was “inactive”, the Activity [5] was “inactive” and the GI50 ([6]; NCI-H1299, 72 h, time 3 day) was 3 µM. For the same molecule, the Activity ([6]; time 3.0 day) was “Dose-Dependent Effect”, the Activity [7] was “Dose-Dependent Effect” and the Activity [8] was “Dose-Dependent Effect”. The GI50 [9] was greater than 10 µM, the concentration at 8 h [10] was greater than 400 nM and the Activity [11] was “inactive”.
